Experimental data gathered from unrelated publications.
Compare with care: the assays were run in different laboratories.
Target: Interferon-induced, double-stranded RNA-activated protein kinase (EIF2AK2, Homo sapiens, UniProt P19525)

c1cnn2ncc(-c3ccnc(N4CCC45COC5)n3)c2c1
remaining binding (binding; 1 µM): 100%

CCN1CCN(Cc2ccc(C(=O)Nc3ccc(C)c(Oc4ccc5c(c4)CC(=O)N5)c3)cc2C(F)(F)F)CC1
remaining binding (binding; competition with immobilised ligand; 1 µM): 96%

O=C(c1ccc(Nc2ncc(Cl)c(-c3ccc(Cl)s3)n2)cc1)N1CCC(N2CCCC2)CC1
remaining binding (binding; competition with immobilised ligand; 1 µM): 14%

CCS(=O)(=O)c1cc2cc(C[C@](O)(CC(C)(C)c3ccc(F)cc3C(N)=O)C(F)(F)F)[nH]c2cn1
remaining binding (cell-free assay; competition with immobilised ligand; 1 µM): 52%

CN(C)c1ncc(F)c(-c2cnn3ncccc23)n1
remaining binding (binding; 1 µM): 100%

O=c1nc(-c2ccccn2)sc2ccccc12
remaining binding (binding; competition with immobilised ligand; 1 µM): 100%

C[C@@H]1CCN(c2nccc(-c3cnn4ncccc34)n2)C1
remaining binding (binding; 1 µM): 83%

COc1ncc2cc3ccccc3nc2c1C#N
remaining binding (cell-free assay; competition with immobilised ligand; 5 µM): 100%

O=C(Nc1c[nH]nc1C(=O)NC1CCNCC1)c1cc(F)cc(F)c1
remaining binding (binding; competition with immobilised ligand; 1 µM): 100%

CN(C)c1nccc(-c2cnn3ncccc23)n1
remaining binding (binding; 1 µM): 100%

O=C(NCCCN1CCOCC1)c1ccc(Nc2ncc(Cl)c(-c3ccc(Cl)s3)n2)cc1
remaining binding (binding; competition with immobilised ligand; 1 µM): 58%

CS(=O)(=O)N1CCCC(NC(=O)[C@H](CCC2CCCCC2)NC(=O)c2ccc(CNC(=O)c3cnc4ccccn34)cc2)C1 (some centres unmarked)
remaining binding (cell-free assay; competition with immobilised ligand; 0.1 µM): 47%

c1cncc(-c2cccc(Nc3nccc(NC4CCCCC4)n3)c2)c1
remaining binding (binding; competition with immobilised ligand; 10 µM): 100%

CNC(=O)[C@@H]1CC[C@@H](n2c(-c3ccc4cnccc4c3)nc3ccc(C(=O)NCc4cccc(C(N)=O)c4)cc32)C1
remaining binding (binding; competition with immobilised ligand; 1 µM): 94%

CN(C)c1ncnc(-c2ccc3nc(Nc4cc(CN5CCN(C(=O)CC(F)(F)F)CC5)ccn4)[nH]c3c2)c1Cl
remaining binding (cell-free assay; competition with immobilised ligand; 1 µM): 100%

CN(CCCC(F)(F)F)c1nccc(-c2cnn3ncccc23)n1
remaining binding (binding; 1 µM): 100%

CN1CCN(c2cnc3c(C4CCN(C(=O)c5ccc(OC(F)(F)F)cc5N)CC4)ncnc3c2)CC1
remaining binding (cell-free assay; competition with immobilised ligand; 1 µM): 85%

Cc1cnc(Nc2ccc(C(=O)N3CCC(N4CCCC4)CC3)cc2)nc1-c1cc2ccccc2s1
remaining binding (binding; competition with immobilised ligand; 1 µM): 7%

CC(=O)N1CCC(c2ccc(C(=O)NC(=N)N)cc2C(F)(F)F)CC1
remaining binding (cell-free assay; competition with immobilised ligand; 1 µM): 100%

N[C@@H]1CCN(c2nccc(-c3cnn4ncccc34)n2)C1
remaining binding (binding; 1 µM): 100%
